{"source": "PubChem BioAssay AID489030", "about": "(Sanford-Burnham Center for Chemical Genomics, 2010)", "note": "Hit rate of the full screen: of about 330,000 compounds, about 2,400 (0.73%) were called active. This excerpt belongs to a sample that is enriched for actives. A number with no mark means an inactive call. Rule for the calls: active = inhibition of at least 40% at 20 µM; inactive = the rest."}
{"target": "Apoptotic protease-activating factor 1 (Homo sapiens) (UniProt O14727)", "sequence (O14727 whole entry, looked up)": "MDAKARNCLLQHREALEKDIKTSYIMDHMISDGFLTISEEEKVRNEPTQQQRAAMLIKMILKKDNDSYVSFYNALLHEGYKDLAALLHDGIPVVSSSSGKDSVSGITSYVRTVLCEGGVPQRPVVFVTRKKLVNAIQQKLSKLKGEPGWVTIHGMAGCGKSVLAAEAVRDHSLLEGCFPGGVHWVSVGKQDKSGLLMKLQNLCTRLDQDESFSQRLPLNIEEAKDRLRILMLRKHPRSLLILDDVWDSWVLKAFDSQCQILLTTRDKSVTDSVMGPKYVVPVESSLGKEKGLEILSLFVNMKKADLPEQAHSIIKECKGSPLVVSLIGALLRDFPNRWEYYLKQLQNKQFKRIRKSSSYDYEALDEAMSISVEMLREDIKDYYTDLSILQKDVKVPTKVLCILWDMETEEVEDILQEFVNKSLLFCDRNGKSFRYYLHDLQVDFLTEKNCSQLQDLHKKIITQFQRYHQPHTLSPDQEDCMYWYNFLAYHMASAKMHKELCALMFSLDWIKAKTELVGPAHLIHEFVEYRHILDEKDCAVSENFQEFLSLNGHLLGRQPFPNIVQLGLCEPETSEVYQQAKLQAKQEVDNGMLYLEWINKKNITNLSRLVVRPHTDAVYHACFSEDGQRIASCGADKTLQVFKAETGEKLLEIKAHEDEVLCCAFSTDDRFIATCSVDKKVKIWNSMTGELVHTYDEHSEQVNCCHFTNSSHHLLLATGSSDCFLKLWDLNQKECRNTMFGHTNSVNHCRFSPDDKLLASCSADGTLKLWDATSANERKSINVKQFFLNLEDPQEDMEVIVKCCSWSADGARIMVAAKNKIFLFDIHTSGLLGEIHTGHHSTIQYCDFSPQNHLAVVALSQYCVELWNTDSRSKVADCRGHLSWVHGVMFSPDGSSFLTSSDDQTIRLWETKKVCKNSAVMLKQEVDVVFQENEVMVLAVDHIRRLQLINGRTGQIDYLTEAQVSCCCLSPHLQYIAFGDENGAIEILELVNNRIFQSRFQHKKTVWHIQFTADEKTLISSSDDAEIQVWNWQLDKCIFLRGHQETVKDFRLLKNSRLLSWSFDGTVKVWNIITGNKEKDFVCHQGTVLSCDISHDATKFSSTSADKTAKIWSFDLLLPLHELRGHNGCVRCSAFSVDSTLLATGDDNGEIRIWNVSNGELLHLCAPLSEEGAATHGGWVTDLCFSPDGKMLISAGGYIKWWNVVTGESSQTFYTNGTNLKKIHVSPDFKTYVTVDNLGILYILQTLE", "test": "inhibitors of human Apaf-1 apoptosome, primary screen, biochemical, DEVD-Rh110 fluorescence, uHTS (AID 489030);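 note: plate controls were DMSO wells for no effect and DEVD-CHO caspase inhibitor wells for full effect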", "settings": "reconstituted apoptosome caspase-3 activity, at 20 µM, stronger effect = higher value", "method_in_brief": "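Material: biochemical Apaf-1 apoptosome reconstitution. Medium: Hepes buffer, pH 7.5. Also added: cytochrome c activation, bis-DEVD rhodamine 110 substrate. Timing: 30 min compound preincubation, 50 min activation, room temperature. Measured by: rhodamine 110 fluorescence at Ex 480/Em 540 nm.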"}
{"smiles": "CC(C)Cc1nnc(NC(=O)CCNC(=O)c2ccccc2Cl)s1", "inhibition": "12%"}
{"smiles": "O=C(NCCCNCc1ccccc1)c1ccc(/C=N/O)nc1", "inhibition": "6.05%"}
{"smiles": "COc1ccc(Cl)cc1N(CC(=O)N/N=C/c1ccc(OCC(N)=O)cc1)S(C)(=O)=O", "inhibition": "9.06%"}
{"smiles": "CCN(CC)CCOc1ccc2c(c1)C(=NNC(=O)c1ccccn1)c1cc(OCCN(CC)CC)ccc1-2", "inhibition": "52.5% (active)"}
{"smiles": "c1ccc(C[C@H]2CNCCN2CCC23CC4CC(CC(C4)C2)C3)cc1", "inhibition": "47.5% (active)"}
{"smiles": "COc1cc(C(=O)NC2CCN(Cc3ccccc3)CC2)cc(Cl)c1OC(C)C", "inhibition": "4.18%"}
{"smiles": "COc1ccc(OC)c(C(c2nnnn2C(C)(C)C)N2CCc3ccccc3C2)c1", "note": "(configuration not stated)", "inhibition": "11.5%"}
{"smiles": "O=C(CCC(=O)c1ccccc1)NCc1cccc(C(F)(F)F)c1", "inhibition": "6.79%"}
{"smiles": "COc1ccc(/C=C2/C(=O)N(c3ccccc3)N=C2C)c(OC)c1", "inhibition": "80.1% (active)"}
{"smiles": "CCOc1ccc(C(=O)CCN2CCOCC2)cc1", "inhibition": "2.64%"}
{"smiles": "COC(=O)c1noc(C)c1-c1ccnn1C(=O)c1ccc(Cl)cc1", "inhibition": "10.5%"}
{"smiles": "NC[C@H](Cc1ccccc1)NCCc1cc(C(F)(F)F)cc(C(F)(F)F)c1", "inhibition": "60.8% (active)"}
{"smiles": "Cc1cccc(/C=N/NC(=O)CNc2cccc3ccccc23)n1", "inhibition": "8.96%"}
{"smiles": "CCOC(=O)N1CCC(NC(=O)Cc2cn(C)c3ccccc23)CC1", "inhibition": "3.3%"}
{"smiles": "N#CCc1c(C#N)c(N)nc(N2CCCC2)c1C#N", "inhibition": "-2.29%"}
{"smiles": "Cc1nn(C)c(C)c1CN(C(=O)CCc1nnc(Cc2c[nH]c3ccccc23)o1)C(C)C", "inhibition": "-6.13%"}
{"smiles": "CN(CC(=O)Nc1ccccc1Cl)C(=O)c1ccccc1SCC(=O)N1CCCC1", "inhibition": "-3.37%"}
{"smiles": "Cc1oc2c(c1C(=O)N1CCOCC1)C(=O)c1ccccc1C2=O", "inhibition": "65.9% (active)"}
{"smiles": "C=C(C)CNc1cc(S(=O)(=O)N2CCOCC2)ccc1Oc1ccccc1", "inhibition": "24.2%"}
{"smiles": "Cc1c(NS(=O)(=O)c2cc(C(=O)NCCc3ccc(F)cc3)cc(Cl)c2Cl)c(=O)n(-c2ccccc2)n1C", "inhibition": "16%"}
{"smiles": "COc1ccc(CCNC(=O)CN(c2ccccc2)S(C)(=O)=O)cc1", "inhibition": "4.78%"}
{"smiles": "Cc1cc(OCc2cc(C(=O)NCc3cc(C(C)C)no3)no2)cc(C)c1Cl", "inhibition": "17.4%"}
{"smiles": "COc1ccccc1CNC(=O)[C@@H]1CCCN1C(=O)[C@@H]1Cc2ccccc2CN1C(=O)OC(C)(C)C", "inhibition": "11%"}
{"smiles": "Cc1nn(C)c(C)c1NS(=O)(=O)c1ccc(OC(F)(F)F)cc1", "inhibition": "-0.237%"}
{"smiles": "O=C(OCc1ccccc1F)c1ccc2c(c1)OCCO2", "inhibition": "9.05%"}
{"smiles": "CC(=O)N1N=C(c2ccncc2)OC1(Cc1ccccc1)Cc1ccccc1", "inhibition": "3.9%"}
{"smiles": "CCN1C(=O)N[C@@H](c2ccccc2)C(C(=O)OC)=C1C", "inhibition": "-2.25%"}
